From publication PMC13424379 (Fundamental Research, 2024)

Columns and labels:
[1] = test system: Tg (fli1a: EGFP) zebrafish; test: Zebrafish vascular injury model; format: in vivo; settings: for dose relation of the ameliorative effect on vascular injury: different concentrations, PTK787 model
In short: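 Tg(fli1a:EGFP) embryos at 24 hpf were dechorionated with 1 mg·mL⁻¹ protease E and placed 10 per well, 3 wells per group, in fish water (NaCl/KCl/CaCl2/MgSO4). Groups were vehicle (0.1% DMSO), 0.2 µg·mL⁻¹ PTK787, PTK787 plus 0.2 mg·mL⁻¹ aspirin, and PTK787 plus test compound. Exposure lasted 24 h at 28.5 °C on a 14/10 h light/dark cycle. ISV development was observed and ISV length measured.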

Tg (mpx: EGFP) zebrafish = test: Zebrafish immunocompromised model; format: in vivo; settings: for immune enhancement (number of neutrophils): compared to the model group
T1R3 = molecular target: T1, T1R3 (Homo sapiens, UniProt Q7RTX0); test: T1R3-HEMT biosensor interaction, dissociation constant; format: binding
T1 sequence (Q7RTX0 21-852): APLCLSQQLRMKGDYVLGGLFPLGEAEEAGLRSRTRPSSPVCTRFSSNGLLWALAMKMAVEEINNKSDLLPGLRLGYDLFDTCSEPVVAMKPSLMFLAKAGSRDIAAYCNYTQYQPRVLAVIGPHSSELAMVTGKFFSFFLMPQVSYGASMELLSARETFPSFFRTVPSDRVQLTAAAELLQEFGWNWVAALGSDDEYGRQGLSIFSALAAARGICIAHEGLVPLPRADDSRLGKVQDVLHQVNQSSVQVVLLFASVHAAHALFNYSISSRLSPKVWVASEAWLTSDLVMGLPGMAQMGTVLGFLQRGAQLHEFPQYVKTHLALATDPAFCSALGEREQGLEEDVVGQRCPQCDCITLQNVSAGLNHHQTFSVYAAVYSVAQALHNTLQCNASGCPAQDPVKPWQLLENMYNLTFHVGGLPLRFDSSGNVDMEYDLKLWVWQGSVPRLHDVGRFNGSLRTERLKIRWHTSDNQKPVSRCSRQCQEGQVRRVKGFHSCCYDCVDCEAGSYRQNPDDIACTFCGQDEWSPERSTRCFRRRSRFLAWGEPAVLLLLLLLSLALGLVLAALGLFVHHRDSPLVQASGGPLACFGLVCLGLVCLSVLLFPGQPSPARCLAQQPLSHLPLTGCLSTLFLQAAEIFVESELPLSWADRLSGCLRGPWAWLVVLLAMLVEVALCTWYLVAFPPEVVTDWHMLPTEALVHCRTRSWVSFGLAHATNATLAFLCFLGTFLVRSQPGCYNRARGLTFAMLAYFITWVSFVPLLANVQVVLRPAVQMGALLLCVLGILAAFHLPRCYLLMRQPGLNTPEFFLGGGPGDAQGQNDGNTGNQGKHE

T1R2 = molecular target: T2, T1R2 (Homo sapiens, UniProt Q8TE23); test: T1R2-HEMT biosensor interaction, dissociation constant; format: binding
T2 sequence (Q8TE23 20-839): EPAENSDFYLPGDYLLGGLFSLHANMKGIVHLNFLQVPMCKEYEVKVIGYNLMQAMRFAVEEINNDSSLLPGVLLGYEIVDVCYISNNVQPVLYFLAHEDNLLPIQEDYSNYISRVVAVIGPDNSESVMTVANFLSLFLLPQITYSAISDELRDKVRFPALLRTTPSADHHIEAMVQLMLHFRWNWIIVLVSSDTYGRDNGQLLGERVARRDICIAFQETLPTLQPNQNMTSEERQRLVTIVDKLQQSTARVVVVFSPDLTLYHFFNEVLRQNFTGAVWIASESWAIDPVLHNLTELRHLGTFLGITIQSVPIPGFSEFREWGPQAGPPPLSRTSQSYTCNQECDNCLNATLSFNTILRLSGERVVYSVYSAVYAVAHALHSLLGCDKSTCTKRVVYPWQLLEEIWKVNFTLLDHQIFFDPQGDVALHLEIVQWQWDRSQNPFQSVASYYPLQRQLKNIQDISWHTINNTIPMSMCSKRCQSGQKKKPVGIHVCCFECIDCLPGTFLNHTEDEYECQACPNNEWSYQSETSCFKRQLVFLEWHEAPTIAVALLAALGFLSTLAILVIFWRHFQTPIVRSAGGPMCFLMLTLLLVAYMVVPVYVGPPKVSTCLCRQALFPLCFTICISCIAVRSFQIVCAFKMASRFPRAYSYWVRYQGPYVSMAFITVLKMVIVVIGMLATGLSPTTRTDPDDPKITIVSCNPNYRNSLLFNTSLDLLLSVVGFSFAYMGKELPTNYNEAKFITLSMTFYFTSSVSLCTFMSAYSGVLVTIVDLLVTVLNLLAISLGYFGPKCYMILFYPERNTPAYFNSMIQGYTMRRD
In short: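 Recombinant T1R2 and T1R3 proteins (100 μg·mL⁻¹) were immobilised on an AlGaAs/GaAs HEMT chip at 4 °C. Test compounds in 0.5% DMSO were applied at eleven concentrations from 0.1 pmol·L⁻¹ to 1 mmol·L⁻¹. KD was derived by a linear fit of [C]/ΔI against [C], where ΔI is the current change and ΔImax the saturated current change.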

[2] = 25 µM·L^−1, with 0.2 µg·mL^−1 PTK787, compared with the model group

Compound | effect on ISVs [1, 2] | dose relation of the ameliorative effect on vascular injury [1] | Kd (T1R3) [nM] | Kd (T1R2) [nM] | also measured
C[C@@H]1CC[C@@]2(OC1)O[C@H]1C[C@H]3[C@@H]4CC=C5C[C@@H](O)C[C@@H](O)[C@]5(C)[C@H]4CC[C@]3(C)[C@H]1[C@@H]2C [ruscogenin] | significantly promote ISVs | stronger at medium and high doses | 0.217 | 52.5 | immune enhancement (number of neutrophils) (Tg (mpx: EGFP) zebrafish; 100 µM·L^−1, with 100 µg·mL^−1 vinorelbine): immune-enhancing effect
CCC1=C[C@@H]2CN(C1)Cc1c([nH]c3ccccc13)[C@@](C(=O)OC)(c1cc3c(cc1OC)N(C)[C@H]1[C@@](O)(C(=O)OC)[C@H](OC(C)=O)[C@]4(CC)C=CCN5CC[C@]31[C@@H]54)C2 [vinorelbine, Vinorelbine, reference compound] |  |  |  |  | number of neutrophils in the zebrafish tail (Tg (mpx: EGFP) zebrafish; 100 µg·mL^−1, model construction): significantly reduced
C=C1CCC[C@]2(C)C=C3OC(=O)C(C)=C3C[C@@H]12 [atractylenolide I] |  | dose-dependent effects | 0.0882 | 1.06 | effect on ISVs ([1]; 50 µM·L^−1, with 0.2 µg·mL^−1 PTK787, compared with the model group): significantly promote ISVs
Clc1ccc(Nc2nnc(Cc3ccncc3)c3ccccc23)cc1 [PTK787, Vatalanib (PTK787) 2HCl, reference compound] |  |  |  |  | total length of ISVs ([1]; 0.2 µg·mL^−1, compared with the control group, 24 h exposure): significantly reduce; teratogenicity ([1]; 0.2 µg·mL^−1, zebrafish embryos): not teratogenic
COc1ccc(-c2coc3cc(O)ccc3c2=O)cc1O [calycosin] | significantly promote ISVs | stronger at a low dose | 0.641 | 0.0017 | immune enhancement (number of neutrophils) (Tg (mpx: EGFP) zebrafish; 50 µM·L^−1, with 100 µg·mL^−1 vinorelbine): immune-enhancing effect
